Test results: ChEMBL document CHEMBL1121573, “2-(Aminomethyl)phenols, a new class of saluretic agents. 1. Effects of nuclear substitution” (J Med Chem, 1980)

System: Canis familiaris
Assay: Compound administered intravenously at a dose of 5 mg/kg was evaluated for salidiuretic activity measured as sodium ion excretion in Dog; Value ranges from 100-249
Format: ADME, organism-based, Canis lupus familiaris, Urine
Design: dose 5 mg/kg, route intravenous
Details: in vivo, iv
Method in brief: (§1)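 Conditioned female mongrel dogs, postabsorptive, water-loaded (500 mL po) 1 h before sodium pentobarbital anesthesia (30 mg/kg iv). Bladder catheter; creatinine 4 g sc; phosphate–mannitol buffer pH 7.4 infused (3.0 mL/min) throughout. […] Urine Na+ measured; response scored 0–6.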

Structure (SMILES) | Diuretic activity
COc1cc(Cl)c(Cl)c(CN)c1O.Cl | 100
Br.Cc1c(O)c(CN)c(Cl)c(C)c1Cl | 100
CCc1c(Cl)c(C)c(Cl)c(O)c1CN.Cl | 100
CC(C)Cc1cc(I)c(O)c(CN)c1.Cl | 100
CCCCc1cc(I)c(O)c(CN)c1.Cl | 100

Now from value to compound:

Diuretic activity | Structure (SMILES)
100 | CCCCc1cc(C)c(O)c(CN)c1.Cl
100 | CC(C)(C)c1cc(CN)c(O)c(Oc2ccc(Cl)cc2)c1.Cl
100 | Cc1cc(Cl)c(O)c(CN)c1.Cl
100 | COc1cc(C)cc(CN)c1O.Cl
100 | Cc1cc(Cl)cc(CN)c1O.Cl
100 | Cc1cc(CN)c(O)c(C(C)(C)C)c1.Cl

System: Rattus norvegicus
Assay: Compound administered orally at a dose of 81 mg/kg was evaluated for salidiuretic activity measured as sodium ion excretion in Rat
Format: ADME, organism-based, Urine
Design: dose 81 mg/kg, route oral; unit not given beside the values
Details: in vivo, po
Method in brief: (§2)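 Female Charles-River rats (150–170 g), overnight on sugar diet with water ad libitum. Compound dissolved in DMF, diluted with water containing Tween 80 (final 4% DMF), given po in 5.0 mL; concurrent vehicle placebo. Three rats per metabolism cage; 0–5 h urine analysed for Na+, K+, Cl-. Values: mequiv × 100 per cage, geometric means of three cages per dose; scored 0–6 by Na+.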

Structure (SMILES) | Diuretic activity
Cc1c(Cl)c(C(C)(C)C)c(Cl)c(O)c1CN.Cl | 2.9
NCc1cc(Cl)ccc1O | 1.5
COc1cc(Cl)c(Cl)c(CN)c1O.Cl | 1.5
Cc1cc(C)c(O)c(CN)c1C.Cl | 2.4
NCc1c(O)ccc(Cl)c1Cl | 1.5
Cl.NCc1cc(I)cc(I)c1O | 2.9
Br.Cc1c(O)c(CN)c(Cl)c(C)c1Cl | < 0.3
Cl.NCc1cc(Cl)cc(I)c1O | 2.4
C=C(CC)C(=O)c1ccc(OCC(=O)O)c(Cl)c1Cl [ETHACRYNIC ACID] | < 0.3
CCc1c(Cl)c(C)c(Cl)c(O)c1CN.Cl | 1.5
Cl.NCc1c(O)c(Cl)cc(Cl)c1O | 1.5
CC(C)Cc1cc(I)c(O)c(CN)c1.Cl | 1.5
CCCCc1ccc(O)c(CN)c1.Cl | < 0.3
CCC(C)c1cc(I)c(O)c(CN)c1.Cl (stereo unspecified) | 2.9
Cc1c(Cl)c(C)c(CN)c(O)c1CN.Cl.Cl | < 0.3
CCOC(=O)c1cc(I)c(O)c(CN)c1.Cl | 2.4
CCCCc1cc(I)c(O)c(CN)c1.Cl | < 0.3
Cc1c(C)c(C)c(CN)c(O)c1C.Cl | 2.9

Second part, the compound after the results:

Diuretic activity | Structure (SMILES)
2.9 | COc1c(C(C)(C)C)cc(I)c(O)c1CN.Cl
2.4 | CC(C)(C)c1cc(CN)c(O)c(Oc2ccc(Cl)cc2)c1.Cl
2.4 | Cc1cc(Cl)c(O)c(CN)c1.Cl
2.9 | CCC(C)(C)c1cc(I)c(O)c(CN)c1.Cl
2.9 | CC(C)(C)c1c(Cl)cc(CN)c(O)c1Cl.Cl

System: Canis familiaris
Assay: Compound administered intravenously at a dose of 5 mg/kg was evaluated for salidiuretic activity measured as sodium ion excretion in Dog; Value ranges from 0-99
Format: ADME, organism-based, Canis lupus familiaris, Urine
Design: dose 5 mg/kg, route intravenous
Details: in vivo, iv
Method in brief: as §1

Diuretic activity | Structure (SMILES)
0 | CCc1cc(CN)c(O)c(CN)c1.Cl
0 | Cl.NCc1cc(F)cc(Cl)c1O
0 | CC(C)(C)c1cc(O)c(CN)c(C(C)(C)C)c1.Cl
0 | CCCCc1ccc(O)c(CN)c1.Cl

System: Canis familiaris
Assay: Compound administered intravenously at a dose of 5 mg/kg was evaluated for salidiuretic activity measured as sodium ion excretion in Dog
Format: ADME, organism-based, Canis lupus familiaris, Urine
Design: dose 5 mg/kg, route intravenous
Details: in vivo, iv
Method in brief: as §1

Structure (SMILES) | Diuretic activity
C=C(CC)C(=O)c1ccc(OCC(=O)O)c(Cl)c1Cl [ETHACRYNIC ACID] | > 900
CCC(C)c1cc(I)c(O)c(CN)c1.Cl (stereo unspecified) | > 900

The next lines start with the values.

Diuretic activity | Structure (SMILES)
> 900 | CC(C)c1cc(Cl)c(O)c(CN)c1.Cl
> 900 | CC(C)(C)c1cc(F)c(O)c(CN)c1.Cl
> 900 | CCc1cc(Cl)c(O)c(CN)c1.Cl

System: Rattus norvegicus
Assay: Evaluated for salidiuretic activity measured as sodium ion excretion in Rat, administered orally at a dose of 50 mg/kg
Format: functional, Urine
Design: unit not given beside the values
Details: route oral
Method in brief: as §2

Structure (SMILES) | Diuretic activity
Cc1c(Cl)c(C(C)(C)C)c(Cl)c(O)c1CN.Cl | 2.4
COc1c(C(C)(C)C)cc(I)c(O)c1CN.Cl | 2.4
NCc1cc(Cl)ccc1O | 1.2
COc1cc(Cl)c(Cl)c(CN)c1O.Cl | 1.2
Cc1cc(C)c(O)c(CN)c1C.Cl | 1.8
NCc1c(O)ccc(Cl)c1Cl | 1.2
CC(C)(C)c1cc(CN)c(O)c(Oc2ccc(Cl)cc2)c1.Cl | 1.8
CC(C)c1cc(Cl)c(O)c(CN)c1.Cl | 3.6
Cl.NCc1cc(I)cc(I)c1O | 2.4
Br.Cc1c(O)c(CN)c(Cl)c(C)c1Cl | <0.2
Cl.NCc1cc(Cl)cc(I)c1O | 1.8
C=C(CC)C(=O)c1ccc(OCC(=O)O)c(Cl)c1Cl [ETHACRYNIC ACID] | <0.3
Cc1cc(Cl)c(O)c(CN)c1.Cl | 1.8
CCC(C)(C)c1cc(I)c(O)c(CN)c1.Cl | 2.4
CC(C)(C)c1cc(F)c(O)c(CN)c1.Cl | 3.3
CC(C)(C)c1c(Cl)cc(CN)c(O)c1Cl.Cl | 2.4
CCc1c(Cl)c(C)c(Cl)c(O)c1CN.Cl | 1.2
Cl.NCc1c(O)c(Cl)cc(Cl)c1O | 1.2
CC(C)Cc1cc(I)c(O)c(CN)c1.Cl | 1.2
CCCCc1ccc(O)c(CN)c1.Cl | <0.3
CCc1cc(Cl)c(O)c(CN)c1.Cl | 3.3
CCC(C)c1cc(I)c(O)c(CN)c1.Cl (stereo unspecified) | 2.4
Cc1c(Cl)c(C)c(CN)c(O)c1CN.Cl.Cl | <0.2
CCOC(=O)c1cc(I)c(O)c(CN)c1.Cl | 1.8
CCCCc1cc(I)c(O)c(CN)c1.Cl | <0.2
Cc1c(C)c(C)c(CN)c(O)c1C.Cl | 2.4

System: Rattus norvegicus
Assay: Compound administered orally at a dose of 1 mg/kg was evaluated for salidiuretic activity measured as sodium ion excretion in Rat
Details: in vivo, po

Diuretic activity | Structure (SMILES)
0.7 | CC(C)c1cc(Cl)c(O)c(CN)c1.Cl

System: not listed separately
Assay: Compound administered orally at a dose of 5 mg/kg was evaluated for salidiuretic activity measured as sodium ion excretion in Rat
Format: organism-based
Design: dose 5 mg/kg
Details: Urine
Method in brief: as §2

Structure (SMILES) | Diuretic activity
Cc1c(Cl)c(C(C)(C)C)c(Cl)c(O)c1CN.Cl | 0.5
COc1c(C(C)(C)C)cc(I)c(O)c1CN.Cl | 0.5
NCc1cc(Cl)ccc1O | 0.3
COc1cc(Cl)c(Cl)c(CN)c1O.Cl | 0.3
Cc1cc(C)c(O)c(CN)c1C.Cl | 0.4
NCc1c(O)ccc(Cl)c1Cl | 0.3
CC(C)(C)c1cc(CN)c(O)c(Oc2ccc(Cl)cc2)c1.Cl | 0.4
CC(C)c1cc(Cl)c(O)c(CN)c1.Cl | 2.6
Cl.NCc1cc(I)cc(I)c1O | 0.5
Cl.NCc1cc(Cl)cc(I)c1O | 0.4
Cc1cc(Cl)c(O)c(CN)c1.Cl | 0.4
CCC(C)(C)c1cc(I)c(O)c(CN)c1.Cl | 0.5
CC(C)(C)c1cc(F)c(O)c(CN)c1.Cl | 1.4
CC(C)(C)c1c(Cl)cc(CN)c(O)c1Cl.Cl | 0.5
CCc1c(Cl)c(C)c(Cl)c(O)c1CN.Cl | 0.3
Cl.NCc1c(O)c(Cl)cc(Cl)c1O | 0.3
CC(C)Cc1cc(I)c(O)c(CN)c1.Cl | 0.3
CCc1cc(Cl)c(O)c(CN)c1.Cl | 1.4
CCC(C)c1cc(I)c(O)c(CN)c1.Cl (stereo unspecified) | 0.5
Cc1c(C)c(C)c(CN)c(O)c1C.Cl | 0.5

System: Canis familiaris
Assay: Compound administered intravenously was evaluated for salidiuretic activity measured as sodium ion excretion in Dog; Value ranges from 0-99
Format: ADME, organism-based, Canis lupus familiaris, Urine
Details: in vivo, iv
Method in brief: as §1

Diuretic activity | Structure (SMILES)
0 | Cl.NCc1c(O)c(Cl)cc(Cl)c1O

System: not listed separately
Assay: Evaluated for salidiuretic activity measured as sodium ion excretion in Rat, administered orally at a dose of 16.5 mg/kg
Format: organism-based
Design: dose 16.5 mg/kg
Details: Urine
Method in brief: as §2

Structure (SMILES) | Diuretic activity
Cc1c(Cl)c(C(C)(C)C)c(Cl)c(O)c1CN.Cl | 1.4
COc1c(C(C)(C)C)cc(I)c(O)c1CN.Cl | 1.4
NCc1cc(Cl)ccc1O | 0.5
COc1cc(Cl)c(Cl)c(CN)c1O.Cl | 0.5
Cc1cc(C)c(O)c(CN)c1C.Cl | 0.6
NCc1c(O)ccc(Cl)c1Cl | 0.5
CC(C)(C)c1cc(CN)c(O)c(Oc2ccc(Cl)cc2)c1.Cl | 0.6
CC(C)c1cc(Cl)c(O)c(CN)c1.Cl | 3.3
Cl.NCc1cc(I)cc(I)c1O | 1.4
Cl.NCc1cc(Cl)cc(I)c1O | 0.6
Cc1cc(Cl)c(O)c(CN)c1.Cl | 0.6
CCC(C)(C)c1cc(I)c(O)c(CN)c1.Cl | 1.4
CC(C)(C)c1cc(F)c(O)c(CN)c1.Cl | 2.7
CC(C)(C)c1c(Cl)cc(CN)c(O)c1Cl.Cl | 1.4
CCc1c(Cl)c(C)c(Cl)c(O)c1CN.Cl | 0.5
Cl.NCc1c(O)c(Cl)cc(Cl)c1O | 0.5
CC(C)Cc1cc(I)c(O)c(CN)c1.Cl | 0.5
CCc1cc(Cl)c(O)c(CN)c1.Cl | 2.7
CCC(C)c1cc(I)c(O)c(CN)c1.Cl (stereo unspecified) | 1.4
Cc1c(C)c(C)c(CN)c(O)c1C.Cl | 1.4

System: Canis familiaris
Assay: Salidiuretic activity in dog following i.v. dosing at 5 mg/kg
Format: functional, Canis lupus familiaris, Urine
Design: unit not given beside the values
Details: route intravenous
Method in brief: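 Conditioned female mongrel dogs, postabsorptive, got a 500 mL oral water load 1 h before pentobarbital anesthesia (30 mg/kg iv). After replicate 15-min control collections, compound was given as an iv stat injection.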

Structure (SMILES) | Diuretic activity
NCc1cc(Cl)ccc1O | 250
Cc1cc(C)c(O)c(CN)c1C.Cl | 250
NCc1c(O)ccc(Cl)c1Cl | 250
CC(C)(C)c1c(Cl)cc(CN)c(O)c1Cl.Cl | 250
CCOC(=O)c1cc(I)c(O)c(CN)c1.Cl | 250
Cc1c(C)c(C)c(CN)c(O)c1C.Cl | 250

System: Canis familiaris
Assay: Compound administered intravenously at a dose of 5 mg/kg was evaluated for salidiuretic activity measured as sodium ion excretion in Dog; Value ranges from 800-899
Format: ADME, organism-based, Canis lupus familiaris, Urine
Design: dose 5 mg/kg, route intravenous; unit not given beside the values
Details: in vivo, iv
Method in brief: as §1

Structure (SMILES) | Diuretic activity
Cl.NCc1cc(I)cc(I)c1O | 800
Cl.NCc1cc(Cl)cc(I)c1O | 800

Continued, values first:

Diuretic activity | Structure (SMILES)
800 | COc1c(C(C)(C)C)cc(I)c(O)c1CN.Cl
800 | CCC(C)(C)c1cc(I)c(O)c(CN)c1.Cl
